# “And” between values parts separate entries of the source, which are not always exact repeats. Equal values may be shown once.
# Columns and labels:
# Isocitrate lyase = Isocitrate lyase (Candida albicans, UniProt Q9P8Q7); test: Inhibition of Candida albicans isocitrate lyase
# Sortase A = molecular target: T1, Sortase A (Staphylococcus aureus, UniProt Q9S446); test: Inhibition of Staphylococcus aureus Sortase A
# T1 sequence (Q9S446 whole entry): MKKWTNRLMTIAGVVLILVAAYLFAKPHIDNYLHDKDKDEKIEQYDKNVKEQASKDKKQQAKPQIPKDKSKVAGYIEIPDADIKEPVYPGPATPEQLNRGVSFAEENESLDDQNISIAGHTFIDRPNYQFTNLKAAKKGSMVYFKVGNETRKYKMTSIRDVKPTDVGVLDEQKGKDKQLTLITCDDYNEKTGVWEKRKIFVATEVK
# Staphylococcus aureus = test: Antimicrobial activity against Staphylococcus aureus ATCC 6538p; type: functional
# In short: (§1)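 MIC by two-fold serial broth dilution in microtiter format. MIC taken as the lowest concentration giving complete growth inhibition relative to the negative control.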
# Bacillus subtilis = test: Antimicrobial activity against Bacillus subtilis ATCC 6633; type: functional; in short: as §1
# Salmonella typhimurium = test: Antimicrobial activity against Salmonella Typhimurium ATCC 14028; type: functional, Salmonella enterica subsp. enterica serovar Typhimurium; details: Salmonella enterica; in short: as §1
# Proteus vulgaris = test: Antimicrobial activity against Proteus vulgaris ATCC 3851; type: functional; in short: as §1
# Micrococcus luteus = test: Antimicrobial activity against Micrococcus luteus IFC 12708; type: functional; in short: as §1
# Escherichia coli = test: Antimicrobial activity against Escherichia coli ATCC 25922; type: functional; in short: as §1
# Sequence of Isocitrate lyase (Q9P8Q7 whole entry): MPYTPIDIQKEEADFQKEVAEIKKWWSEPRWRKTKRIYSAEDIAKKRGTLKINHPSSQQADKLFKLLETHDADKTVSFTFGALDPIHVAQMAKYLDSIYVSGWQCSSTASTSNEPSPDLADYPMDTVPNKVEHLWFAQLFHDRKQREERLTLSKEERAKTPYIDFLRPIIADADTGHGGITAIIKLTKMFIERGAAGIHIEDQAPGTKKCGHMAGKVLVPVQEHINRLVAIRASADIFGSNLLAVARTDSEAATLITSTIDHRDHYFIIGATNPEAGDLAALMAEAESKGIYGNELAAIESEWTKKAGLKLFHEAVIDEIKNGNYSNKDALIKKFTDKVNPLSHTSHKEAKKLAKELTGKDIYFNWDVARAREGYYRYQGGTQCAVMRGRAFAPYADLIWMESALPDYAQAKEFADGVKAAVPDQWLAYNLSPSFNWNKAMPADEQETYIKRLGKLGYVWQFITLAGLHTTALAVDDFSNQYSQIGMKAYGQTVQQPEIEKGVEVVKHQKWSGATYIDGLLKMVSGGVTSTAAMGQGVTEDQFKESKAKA
SMILES,IC50 (Isocitrate lyase),IC50 (Sortase A),MIC (Staphylococcus aureus),MIC (Bacillus subtilis),MIC (Salmonella typhimurium),MIC (Proteus vulgaris),MIC (Micrococcus luteus),MIC (Escherichia coli)
O=C(O)C(=O)c1c[nH]c2ccc(O)cc12,> 487 µM,> 487 µM,–,–,–,–,–,–
COc1ccc2[nH]cc(C(=O)C(=O)O)c2c1,> 456 µM,> 456 µM,–,–,–,–,–,–
Cc1[nH]c2ccccc2c1C(=O)C(=O)O,> 492 µM,133 µM,> 200 µg/mL,> 200 µg/mL,> 200 µg/mL,> 200 µg/mL,> 200 µg/mL,> 200 µg/mL
CCCCCC1NCCc2c1[nH]c1ccccc21 (centres undefined),> 413 µM,> 413 µM,–,–,–,–,–,–
CCCCCC1NCCc2c1[nH]c1ccc(OC)cc21 (centres undefined),> 367 µM,> 367 µM,–,–,–,–,–,–
Oc1ccc2[nH]c3c(c2c1)CCNC3c1ccccc1 (centres undefined),> 378 µM,106 µM,100 µg/mL,100 µg/mL,100 µg/mL,100 µg/mL,100 µg/mL,> 200 µg/mL
c1ccc(C2=NCCc3c2[nH]c2ccccc32)cc1,> 406 µM,97.4 µM and 97 µM,> 200 µg/mL,> 200 µg/mL,> 200 µg/mL,> 200 µg/mL,> 200 µg/mL,> 200 µg/mL
O=C(Nc1ccccc1)C(=O)c1c[nH]c2ccc(O)cc12,> 357 µM,> 357 µM,–,–,–,–,–,–
COc1ccc2[nH]cc(C(=O)C(=O)Nc3ccccc3)c2c1,> 340 µM,> 340 µM,–,–,–,–,–,–
COc1ccc2[nH]c3c(c2c1)CCNC3c1ccccc1 (centres undefined),> 359 µM,115 µM,> 200 µg/mL,> 200 µg/mL,> 200 µg/mL,> 200 µg/mL,> 200 µg/mL,> 200 µg/mL
c1ccc2cc(C3NCCc4c3[nH]c3ccccc43)ccc2c1 (centres undefined),137 µM,> 335 µM,12.5 µg/mL,6.25 µg/mL,12.5 µg/mL,6.25 µg/mL,12.5 µg/mL,50 µg/mL
COc1ccc(C2NCCc3c2[nH]c2ccccc32)cc1 (centres undefined),180 µM,> 359 µM,12.5 µg/mL,6.25 µg/mL,6.25 µg/mL,6.25 µg/mL,6.25 µg/mL,50 µg/mL
COc1ccc2[nH]c3c(c2c1)CCN=C3c1ccccc1,> 362 µM,25.3 µM and 25 µM,> 200 µg/mL,> 200 µg/mL,> 200 µg/mL,> 200 µg/mL,> 200 µg/mL,> 200 µg/mL
c1ccc(C2NCCc3c2[nH]c2ccccc32)cc1 (centres undefined),> 403 µM,> 403 µM,–,–,–,–,–,–
COc1cccc(C2NCCc3c2[nH]c2ccccc32)c1 (centres undefined),75 µM and 75.4 µM,> 359 µM,6.25 µg/mL,12.5 µg/mL,12.5 µg/mL,12.5 µg/mL,12.5 µg/mL,50 µg/mL
O=C(O)C1NCCc2c1[nH]c1ccc(O)cc21 (centres undefined),> 431 µM,> 431 µM,–,–,–,–,–,–
O=C(O)C1NCCc2c1[nH]c1ccccc21 (centres undefined),> 462 µM,> 462 µM,–,–,–,–,–,–
O=C(Nc1ccccc1)C(=O)c1c[nH]c2ccccc12,> 378 µM,174 µM,> 200 µg/mL,> 200 µg/mL,> 200 µg/mL,> 200 µg/mL,> 200 µg/mL,> 200 µg/mL
COc1ccc2[nH]c3c(c2c1)CCNC3C(=O)O (centres undefined),> 406 µM,> 406 µM,–,–,–,–,–,–
O=C1NCCc2c1[nH]c1ccc(O)cc21,> 495 µM,> 495 µM,–,–,–,–,–,–
COC(=O)c1c[nH]c2ccc(O)cc12,> 523 µM,> 523 µM,–,–,–,–,–,–
O=C(O)C1=NCCc2c1[nH]c1ccc(O)cc21,–,291 µM and 290 µM,–,–,–,–,–,–
O=Cc1c[nH]c2ccc(O)cc12,–,> 621 µM,–,–,–,–,–,–
Cc1[nH]c2ccccc2c1C(=O)C(=O)Nc1ccccc1,> 359 µM,61.1 µM and 61 µM,> 200 µg/mL,> 200 µg/mL,> 200 µg/mL,> 200 µg/mL,> 200 µg/mL,> 200 µg/mL
O=C(O)C(=O)c1c[nH]c2ccccc12,> 529 µM,68.7 µM and 69 µM,> 200 µg/mL,> 200 µg/mL,> 200 µg/mL,> 200 µg/mL,> 200 µg/mL,> 200 µg/mL
CC1(C)S[C@@H]2[C@H](NC(=O)[C@H](N)c3ccccc3)C(=O)N2[C@H]1C(=O)O [AMPICILLIN],–,–,1.56 µg/mL,0.78 µg/mL,1.56 µg/mL,0.78 µg/mL,0.78 µg/mL,50 µg/mL
O=C(CO)c1c[nH]c2ccc(O)cc12 [HYRTIOSIN A],–,> 523 µM,–,–,–,–,–,–
O=C(C(=O)c1c[nH]c2ccc(O)cc12)c1c[nH]c2ccc(O)cc12 [HYRTIOSIN B],90.5 µM,> 312 µM,–,–,–,–,–,–
NCCc1c[nH]c2ccc(O)cc12 [SEROTONIN],–,> 567 µM,–,–,–,–,–,–
